Reference: ChEMBL document CHEMBL3259660, “Haloemodin as novel antibacterial agent inhibiting DNA gyrase and bacterial topoisomerase I” (J Med Chem, 2014)
Values after ≈ are worked out from the molar mass of the structure shown. Active and inactive are the calls of the source. No cut-off for these calls is given here.

What was measured:
Staphylococcus aureus [1] = test: In vivo antibacterial activity against Staphylococcus aureus in New zealand rabbit keratitis model assessed as suppression of corneal edema at 4.3 mg/ml administered topically every 4 hrs for four doses every day for 10 days starting 24 hrs post-infection by slit lamp biomicroscopy; type: functional, organism-based; conditions: Cornea
Method in brief: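 NZW rabbits (2.0−3.0 kg), anesthetized with iv sodium pentobarbital 30 mg/kg, given intracorneal S. aureus (about 7.5 × 10^6 CFU) from an overnight LB culture. Starting 24 h post-infection, 30 μL drops applied topically per eye every 4 h, four doses daily (8 a.m.–8 p.m.), for 10 days, masked. Test compound in PEG–water (1:1). Slit-lamp biomicroscopy before and after.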

Escherichia coli [2] = test: Antibacterial activity against Escherichia coli assessed as growth inhibition by agar dilution assay in presence of 0.002 mg/ml OM permeabilizer PBMN; type: functional
[3] = tested on: Staphylococcus epidermidis; test: Antibacterial activity against methicillin-sensitive Staphylococcus epidermidis assessed as growth inhibition by agar dilution assay; type: functional
Method in brief: (§1)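 Agar dilution MIC per CLSI (aerobic and anaerobic methods); compounds dissolved in DMSO, reference antibiotics in sterile water. MIC taken as lowest concentration with no visible growth; determined at least twice on separate days, higher value reported. Clinical isolate ranges summarized as MIC50/MIC90.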

[4] = Cytotoxicity against CHL cells assessed as cell viability after 24 hrs by MTT assay; type: cell-based, Cricetulus griseus; conditions: chinese hamster
Method in brief: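 CHL fibroblasts seeded at about 5 × 10^4 cells/mL, incubated overnight at 37 °C, 5% CO2, then exposed to compound at different concentrations for 24 h. Viability read by MTT, absorbance at 570 nm, relative to cells in medium alone (100%). Triplicate.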

Escherichia coli [5] = test: Antibacterial activity against Escherichia coli PQ 37 harboring OM permeability barrier mutant assessed as growth inhibition by agar dilution assay; type: functional
Method in brief: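 CLSI agar dilution MIC against aerobic and anaerobic strains. Test compounds were dissolved in DMSO and reference antibiotics in sterile water. MIC was taken as the lowest concentration showing no bacterial growth. Each MIC was determined at least twice on separate days, and the higher value was reported. E. coli PQ 37 was cultured in LA medium.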

Escherichia coli [6] = test: Inhibition of Escherichia coli DNA gyrase-mediated pHOT-1 supercoiling at 30 uM after 30 mins by agarose gel electrophoresis in presence of ATP
Method in brief: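 Supercoiling: 100 ng relaxed pHOT-1 with 1 U S. aureus or E. coli gyrase and graded compound concentrations, ATP present, 37 °C for 30 min. Stopped with 10% SDS, 1% agarose electrophoresis, ethidium bromide staining, UV imaging; ciprofloxacin positive control.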

Streptococcus pneumoniae = test: Antibacterial activity against Streptococcus pneumoniae assessed as growth inhibition by agar dilution assay; type: functional; method in brief: as §1
[7] = tested on: Brevibacillus laterosporus; test: Antibacterial activity against Brevibacillus laterosporus ATCC 64 assessed as growth inhibition by agar dilution assay; type: functional
Staphylococcus aureus [8] = test: microbe, parasite or virus in culture; type: functional; conditions: ATCC 6538
Bacteroides fragilis [9] = test: Antibacterial activity against Bacteroides fragilis assessed as growth inhibition by agar dilution assay; type: functional; method in brief: as §1
Enterococcus faecium [10] = test: Antibacterial activity against vancomycin-sensitive Enterococcus faecium assessed as growth inhibition by agar dilution assay; type: functional
Bacteroides fragilis [11] = test: Antibacterial activity against Bacteroides fragilis ATCC 25285 assessed as growth inhibition by agar dilution assay; type: functional; method in brief: as §1
[12] = In vivo acute toxicity in iv dosed Kunming mouse; type: organism-based
Method in brief: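 Male and female adult Kunming mice (18−22 g) received a single intravenous injection at various doses (n = 10 per group, 200 μL per mouse). Compound was given in polyethylene glycol−water (1:1, v/v), and controls received vehicle alone. Mortality was recorded for 7 days. LD50 was estimated by probit analysis.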

Enterococcus faecium [13] = test: Antibacterial activity against vancomycin-resistant Enterococcus faecium assessed as growth inhibition by agar dilution assay; type: functional

## Cc1cc(O)c2c(c1)C(=O)c1c(I)c(O)c(I)c(O)c1C2=O
Staphylococcus aureus [1]
  inhibition: Active
Escherichia coli [2]
  MIC: 8 µg/mL
[3]
  MIC: 1 µg/mL (≈ 1.92 µM)
[4]
  IC90 at 24 h: 256 µg/mL (≈ 490 µM)
Escherichia coli [5]
  MIC: 8 µg/mL (≈ 15.3 µM)
Escherichia coli [6]
  inhibition: Active
Streptococcus pneumoniae
  MIC: 32 µg/mL (≈ 61.3 µM)
[7]
  MIC: 4 µg/mL (≈ 7.66 µM)
Staphylococcus aureus [8]
  MIC: 2 µg/mL (≈ 3.83 µM)
Bacteroides fragilis [9]
  MIC: 64 µg/mL (≈ 123 µM)
Enterococcus faecium [10]
  MIC: 16 µg/mL (≈ 30.6 µM)
Bacteroides fragilis [11]
  MIC: 256 µg/mL (≈ 490 µM)
[12]
  LD50: 110 mg/kg
Enterococcus faecium [13]
  MIC: 8 µg/mL (≈ 15.3 µM)
